For data set [1] the following is noted: ref Wang, Yang, & Song, 2001; cited from earlier work.
Data set [2] relates to MRP. In words: Effect of MK-571. The note with it: 0.1 mg/mL SKE + 100 μmol/L MK-571; Caco-2; Fig. 4. The data set is classed as in vitro ADME, human. The procedure, abridged: (§1)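 Caco-2 cells were seeded at 1×10^5/cm² on 0.4 µm inserts and grown about 20 d in DMEM with 10% FBS, then used once TEER exceeded 500 Ω·cm². After a 15 min HBSS equilibration, 0.1 mg/mL extract plus 100 µmol/L inhibitor was dosed AP or BL at 37 °C with 50 r/min shaking. Receiver was sampled with replacement and four anthraquinones were quantified by HPLC. Papp came from the slope, ER = Papp(B-A)/Papp(A-B), n=3.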

Data set [3] relates to rat different intestinal segments. Put plainly: In situ single-pass intestinal perfusion in rats. Conditions: same tested intestinal segment. The data set is classed as in vivo, Sprague-Dawley rats. The procedure, abridged:
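Male Sprague-Dawley rats (250 ± 50 g) were fasted overnight, anesthetized, and ~10 cm duodenum, jejunum or colon segments were cannulated and flushed with 37 °C saline. Krebs-Ringer perfusate held 22.50 mg/mL extract or matched pure anthraquinones (DMSO <1.0%). Flow was 1 mL/min for 5 min, then 0.2 mL/min for 30 min equilibration. Outflow was collected every 15 min to 120 min and analysed by HPLC. Peff was calculated from gravimetrically corrected volumes and segment length/radius.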

The target in data set [4] is P-gp (Homo sapiens, UniProt P08183). In words: Effect of verapamil. The note with it: 0.1 mg/mL SKE + 100 μmol/L verapamil; Caco-2; Fig. 4. The data set is classed as in vitro ADME. Put shortly:
as §1

Data set [5] is described as follows: Bidirectional transport of SKE and RAI in Caco-2 cell monolayer model. The format is in vitro ADME, human. Conditions: human; for Papp A→B at 0.05 mg/mL / Papp A→B at 0.1 mg/mL / Papp A→B at 0.025 mg/mL: Caco-2, Papp(A-B), Caco-2, AP-BL; for Papp A→B at 0.05 mg/mL / Papp A→B at 0.1 mg/mL / Papp A→B at 0.025 mg/mL / Papp B→A at 0.05 mg/mL / Papp B→A at 0.1 mg/mL / Papp B→A at 0.025 mg/mL: mean ± SD, n = 3; for Papp B→A at 0.05 mg/mL / Papp B→A at 0.1 mg/mL / Papp B→A at 0.025 mg/mL: Caco-2, Papp(B-A), Caco-2, BL-AP; for efflux ratio at 0.05 mg/mL / efflux ratio at 0.1 mg/mL / efflux ratio at 0.025 mg/mL: Caco-2, ER, ER=Papp(B-A)/Papp(A-B). (In general: Caco-2 cells form a polarised layer with tight junctions and transporters.)

Data set [6] has as its system Caco-2 cell monolayer. The data set is described as above. The data set is classed as in vitro ADME, human. Conditions: Caco-2; for Cumulative transport mass (AP-BL): in SKE 0.025, 0.05, 0.1 mg/mL over time, Fig. 3.
The mark [7] stands for this setting: in RAI, contents as in 0.05 mg/mL SKE.
Where [8] appears, read: in RAI, contents as in 0.1 mg/mL SKE.

Each structure is given as a SMILES string.

The source of these data is PMC9975633 (Chinese Herbal Medicines, 2022).

Sequence of P-gp (P08183 whole entry): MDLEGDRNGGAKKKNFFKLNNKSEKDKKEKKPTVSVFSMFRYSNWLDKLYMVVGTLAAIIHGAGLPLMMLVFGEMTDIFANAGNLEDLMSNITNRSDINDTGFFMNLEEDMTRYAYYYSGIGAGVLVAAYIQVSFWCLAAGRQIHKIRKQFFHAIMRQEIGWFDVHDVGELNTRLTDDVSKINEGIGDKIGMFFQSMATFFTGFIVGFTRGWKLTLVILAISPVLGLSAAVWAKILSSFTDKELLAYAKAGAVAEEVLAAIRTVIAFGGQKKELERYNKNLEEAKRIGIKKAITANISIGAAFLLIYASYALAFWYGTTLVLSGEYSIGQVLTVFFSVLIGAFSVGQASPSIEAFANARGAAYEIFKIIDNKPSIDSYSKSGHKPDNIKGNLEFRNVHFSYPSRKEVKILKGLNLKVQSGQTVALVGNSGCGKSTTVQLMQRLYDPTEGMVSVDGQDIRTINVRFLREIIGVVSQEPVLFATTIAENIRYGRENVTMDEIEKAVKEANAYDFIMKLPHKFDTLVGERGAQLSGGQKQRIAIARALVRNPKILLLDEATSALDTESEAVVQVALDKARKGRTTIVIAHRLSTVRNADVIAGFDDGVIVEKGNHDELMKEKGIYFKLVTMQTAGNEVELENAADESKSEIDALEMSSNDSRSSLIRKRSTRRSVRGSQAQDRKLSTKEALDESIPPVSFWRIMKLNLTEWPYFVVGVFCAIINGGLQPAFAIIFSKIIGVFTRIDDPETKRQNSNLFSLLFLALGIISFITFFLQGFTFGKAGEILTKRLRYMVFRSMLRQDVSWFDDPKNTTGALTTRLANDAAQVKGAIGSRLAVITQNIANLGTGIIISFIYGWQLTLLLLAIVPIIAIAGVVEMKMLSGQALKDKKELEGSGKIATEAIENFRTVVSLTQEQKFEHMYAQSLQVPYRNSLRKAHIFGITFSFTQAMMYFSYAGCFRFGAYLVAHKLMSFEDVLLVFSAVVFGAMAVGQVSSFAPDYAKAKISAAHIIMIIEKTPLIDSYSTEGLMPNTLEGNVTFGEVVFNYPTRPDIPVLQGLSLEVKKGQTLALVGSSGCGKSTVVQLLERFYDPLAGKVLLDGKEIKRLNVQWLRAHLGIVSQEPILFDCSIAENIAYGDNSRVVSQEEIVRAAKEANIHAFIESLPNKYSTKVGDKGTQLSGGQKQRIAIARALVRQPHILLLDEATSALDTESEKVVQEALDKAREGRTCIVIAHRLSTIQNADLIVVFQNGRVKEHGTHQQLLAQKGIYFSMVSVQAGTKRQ

Take `O=C1c2cccc(O)c2C(=O)c2c(O)cc(CO)cc21` [Aloe-emodin, aloe-emodin]: the pKa – broadly, the pH at which an ionisable group is half protonated – in data set [1] is 8.64. Moreover, in data set [2], the “ER after addition of MK571, compared with SKE group” value is given as “decreased”. In data set [3], the “Peff in RAI compared with SKE” value was “higher than those in SKE”. Besides, the “ER after addition of verapamil, compared with SKE group” value in data set [4] was “reduced the most”. In data set [5] (setting [7]), the Papp A→B – broadly, the apparent permeability from the apical to the basolateral side of a cell layer – at 0.05 mg/mL was determined as 15.1 ± 1.54 ×10⁻⁶ cm/s and the Papp B→A (commonly how fast a substance crosses the layer from the basolateral side) at 0.05 mg/mL came out at 16.1 ± 1.83 ×10⁻⁶ cm/s. In data set [5] (setting [8]), this compound showed a Papp A→B at 0.1 mg/mL of 14.3 ± 1.06 ×10⁻⁶ cm/s and an apparent permeability from basolateral to apical (Papp B→A) at 0.1 mg/mL of 17.3 ± 0.79 ×10⁻⁶ cm/s. In data set [5] (in SKE), this compound yielded a Papp A→B at 0.025 mg/mL of 19.6 ± 2.04 ×10⁻⁶ cm/s and a Papp B→A at 0.025 mg/mL of 24 ± 0.59 ×10⁻⁶ cm/s. In data set [5] (in SKE, 0.05 mg/mL), this compound had a Papp A→B at 0.05 mg/mL of 19.4 ± 1.47 ×10⁻⁶ cm/s and a Papp B→A at 0.05 mg/mL of 23.4 ± 1.56 ×10⁻⁶ cm/s. In data set [5] (in SKE, 0.1 mg/mL), this compound yielded a Papp A→B at 0.1 mg/mL of 17.6 ± 0.74 ×10⁻⁶ cm/s and a Papp B→A at 0.1 mg/mL of 19.4 ± 1.65 ×10⁻⁶ cm/s. Moreover, the “Cumulative transport mass (AP-BL)” value in data set [6] was “time- and concentration-dependent”.

As to `Cc1cc(O)c2c(c1)C(=O)c1cccc(O)c1C2=O` [Chrysophanol, chrysophanol], in data set [1], the pKa is recorded as 8.58. In addition, the “ER after addition of MK571, compared with SKE group” value in data set [2] was “reduced the most”. Also, the “Peff in RAI compared with SKE” value in data set [3] was “higher than those in SKE”. The “ER after addition of verapamil, compared with SKE group” value in data set [4] is “decreased”. For the same compound, in data set [5] (setting [7]), the efflux ratio (as a rule, a quotient of directional permeabilities that is used to spot active efflux) at 0.05 mg/mL was 1.75; the Papp A→B at 0.05 mg/mL is 8.99 ± 0.44 ×10⁻⁶ cm/s; the Papp B→A at 0.05 mg/mL is 15.7 ± 1.05 ×10⁻⁶ cm/s. In data set [5] (setting [8]), the efflux ratio at 0.1 mg/mL was 1.66, the Papp A→B at 0.1 mg/mL was 7.97 ± 1.06 ×10⁻⁶ cm/s and the Papp B→A at 0.1 mg/mL was 13.2 ± 0.67 ×10⁻⁶ cm/s. Moreover, in data set [5] (in SKE), the efflux ratio at 0.025 mg/mL was found to be 2.22, the Papp A→B at 0.025 mg/mL was found to be 6.23 ± 0.86 ×10⁻⁶ cm/s and the apparent permeability from basolateral to apical (Papp B→A) at 0.025 mg/mL was found to be 13.8 ± 0.65 ×10⁻⁶ cm/s. In addition, in data set [5] (in SKE, 0.05 mg/mL), the efflux ratio at 0.05 mg/mL worked out at 2.02, the Papp A→B at 0.05 mg/mL was 6.87 ± 0.23 ×10⁻⁶ cm/s and the Papp B→A at 0.05 mg/mL was 13.9 ± 0.86 ×10⁻⁶ cm/s. In data set [5] (in SKE, 0.1 mg/mL), the efflux ratio at 0.1 mg/mL was 1.61, the Papp A→B at 0.1 mg/mL amounted to 6.63 ± 0.48 ×10⁻⁶ cm/s and the Papp B→A at 0.1 mg/mL is 10.7 ± 0.15 ×10⁻⁶ cm/s. Also, the “Cumulative transport mass (AP-BL)” value in data set [6] is “time- and concentration-dependent”.

With `Cc1cc(O)c2c(c1)C(=O)c1cc(O)cc(O)c1C2=O` [Emodin, emodin], the pKa in data set [1] is 5.70. Further, the “ER after addition of MK571, compared with SKE group” value in data set [2] was “decreased”. The “Peff in RAI compared with SKE” value in data set [3] was “higher than those in SKE”. Besides, the “ER after addition of verapamil, compared with SKE group” value in data set [4] was “reduced the most”. For the same compound, in data set [5] (setting [7]), the efflux ratio at 0.05 mg/mL was 1.48, the Papp A→B at 0.05 mg/mL was 7.74 ± 0.61 ×10⁻⁶ cm/s and the Papp B→A at 0.05 mg/mL was 11.5 ± 0.27 ×10⁻⁶ cm/s. Moreover, in data set [5] (setting [8]), the efflux ratio at 0.1 mg/mL was 1.62, the Papp A→B at 0.1 mg/mL was found to be 7.31 ± 0.97 ×10⁻⁶ cm/s and the basolateral-to-apical permeability (Papp B→A) at 0.1 mg/mL worked out at 11.8 ± 0.66 ×10⁻⁶ cm/s. Moreover, in data set [5] (in SKE), the efflux ratio at 0.025 mg/mL is 1.6, the Papp A→B at 0.025 mg/mL was 7.4 ± 0.08 ×10⁻⁶ cm/s and the Papp B→A at 0.025 mg/mL came out at 11.9 ± 1.11 ×10⁻⁶ cm/s. Also, in data set [5] (in SKE, 0.05 mg/mL), the efflux ratio at 0.05 mg/mL was 1.59, the Papp A→B at 0.05 mg/mL turned out to be 6.65 ± 0.16 ×10⁻⁶ cm/s and the Papp B→A at 0.05 mg/mL is 10.6 ± 0.31 ×10⁻⁶ cm/s. Also, in data set [5] (in SKE, 0.1 mg/mL), the efflux ratio at 0.1 mg/mL was 1.46, the apical-to-basolateral permeability (Papp A→B) at 0.1 mg/mL worked out at 6.24 ± 0.29 ×10⁻⁶ cm/s and the Papp B→A at 0.1 mg/mL was determined as 9.13 ± 0.42 ×10⁻⁶ cm/s. Further, in data set [6], the “Cumulative transport mass (AP-BL)” value was “time- and concentration-dependent”.

In the case of `O=C(O)c1cc(O)c2c(c1)C(=O)c1cccc(O)c1C2=O` [Rhein, rhein], in data set [1], the pKa is recorded as 4.72. Besides, the “Peff in RAI compared with SKE” value in data set [3] is reported as “lower than that in SKE”. Further, in data set [5] (setting [7]), the efflux ratio at 0.05 mg/mL amounted to 0.76, the Papp A→B at 0.05 mg/mL amounted to 35 ± 1.72 ×10⁻⁶ cm/s and the Papp B→A at 0.05 mg/mL amounted to 26.6 ± 1.03 ×10⁻⁶ cm/s. Further, in data set [5] (setting [8]), the efflux ratio at 0.1 mg/mL came out at 0.88, the Papp A→B at 0.1 mg/mL amounted to 34.2 ± 1.13 ×10⁻⁶ cm/s and the Papp B→A at 0.1 mg/mL stood at 30.1 ± 1.37 ×10⁻⁶ cm/s. Also, in data set [5] (in SKE), the efflux ratio at 0.025 mg/mL was 0.96, the Papp A→B at 0.025 mg/mL was found to be 27.4 ± 1.47 ×10⁻⁶ cm/s and the Papp B→A at 0.025 mg/mL worked out at 21 ± 0.4 ×10⁻⁶ cm/s. In data set [5] (in SKE, 0.05 mg/mL), the efflux ratio at 0.05 mg/mL stood at 0.73, the apical-to-basolateral permeability (Papp A→B) at 0.05 mg/mL was determined as 28.02 ± 0.14 ×10⁻⁶ cm/s and the Papp B→A at 0.05 mg/mL amounted to 20.5 ± 0.46 ×10⁻⁶ cm/s. Also, in data set [5] (in SKE, 0.1 mg/mL), the efflux ratio at 0.1 mg/mL worked out at 0.64, the Papp A→B at 0.1 mg/mL worked out at 31 ± 2.31 ×10⁻⁶ cm/s and the Papp B→A at 0.1 mg/mL was found to be 19.8 ± 0.37 ×10⁻⁶ cm/s. Also, the “Papp(A-B) as fold of Papp(B-A)” value in data set [6] (0.025 mg/mL SKE) came to 1.4 fold. For the same compound, the “Papp(A-B) as fold of Papp(B-A)” value in data set [6] (0.05 mg/mL SKE) came out at 1.6 fold. In addition, the “ER (over all concentrations)” value in data set [6] (in RAI, contents as in 0.025-0.1 mg/mL SKE) was “lower than 1.0”. In addition, the “Cumulative transport mass (AP-BL)” value in data set [6] is “time- and concentration-dependent”. Besides, in data set [6] (in SKE, 0.025-0.1 mg/mL), the “ER (over all concentrations)” value is “lower than 1.0”.
